ChEMBL document CHEMBL1275455, “Resistance and virulence of Pseudomonas aeruginosa clinical strains overproducing the MexCD-OprJ efflux pump” (2008)
Values after ≈ are worked out from the molar mass of the structure shown.

Experiments:
Pseudomonas aeruginosa [1] = test: Antibacterial activity against Pseudomonas aeruginosa FK06 by twofold serial dilution method; assay type: functional
Procedure, shortened: (§1)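 MIC by twofold serial dilution in Mueller-Hinton agar with adjusted Ca2+ and Mg2+, spotted with a Steers multiple inoculator at about 10^4 CFU per spot. Plates were incubated at 37°C and read visually at 18 and 24 h. Values are modal MICs of three independent determinations.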

Pseudomonas aeruginosa [2] = test: Antibacterial activity against Pseudomonas aeruginosa 3308 by twofold serial dilution method; assay type: functional
Procedure, shortened: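 MIC by serial twofold agar dilution in cation-adjusted Mueller-Hinton agar, about 10^4 CFU per spot applied with Steers multiple inoculator; plates at 37°C, read visually at 18 and 24 h. Modal values of three independent determinations. For pNF225 carriers, 150 μg/ml ticarcillin was added to growth cultures.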

Pseudomonas aeruginosa [3] = test: Antibacterial activity against Pseudomonas aeruginosa 1956 by twofold serial dilution method; assay type: functional; procedure, shortened: as §1
Pseudomonas aeruginosa [4] = test: microbe, parasite or virus in culture; conditions: 2439
Pseudomonas aeruginosa [5] = test: Antibacterial activity against Pseudomonas aeruginosa PAO1 by twofold serial dilution method; assay type: functional; procedure, shortened: as §1
Pseudomonas aeruginosa [6] = test: Antibacterial activity against Pseudomonas aeruginosa EryR by twofold serial dilution method; assay type: functional; procedure, shortened: as §1
Pseudomonas aeruginosa [7] = test: Antibacterial activity against Pseudomonas aeruginosa FE60 by twofold serial dilution method; assay type: functional; procedure, shortened: as §1
Pseudomonas aeruginosa [8] = test: microbe, parasite or virus in culture; conditions: 2126
Pseudomonas aeruginosa [9] = test: Activity of beta-lactamase AmpC in Pseudomonas aeruginosa 1956 by spectrophotometry
Procedure, shortened: (§2)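 Crude French press lysates tested spectrophotometrically with nitrocefin; activity in nmol nitrocefin·min−1·mg protein−1. Induced activity obtained by adding 50 μg/ml cefoxitin to MHB culture 3 h before end of incubation; uninduced without. Triplicate measurements per strain; run-to-run variation under 15%.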

Pseudomonas aeruginosa [10] = test: Activity of beta-lactamase AmpC in Pseudomonas aeruginosa EryR by spectrophotometry; procedure, shortened: as §2
Pseudomonas aeruginosa [11] = test: Activity of beta-lactamase AmpC in Pseudomonas aeruginosa 2439 by spectrophotometry; procedure, shortened: as §2
Pseudomonas aeruginosa [12] = test: Activity of beta-lactamase AmpC in Pseudomonas aeruginosa 2126 by spectrophotometry; procedure, shortened: as §2
Pseudomonas aeruginosa [13] = test: Activity of beta-lactamase AmpC in Pseudomonas aeruginosa 3308 by spectrophotometry; procedure, shortened: as §2
[14] = tested on: Pseudomonas aeruginosa PAO1; test: Activity of beta-lactamase AmpC in Pseudomonas aeruginosa PAO1 by spectrophotometry; procedure, shortened: as §2
Pseudomonas aeruginosa [15] = test: Antibacterial activity against Pseudomonas aeruginosa 2439 harboring pNF225 carrying nfxB by twofold serial dilution method; assay type: functional
Procedure, shortened: (§3)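 nfxB plasmid pNF225 was electroporated into the strains and kept by adding 150 μg/ml ticarcillin to growth media. MIC by twofold serial dilution in cation-adjusted Mueller-Hinton agar, about 10^4 CFU per spot by Steers inoculator, at 37°C. Plates were read visually at 18 and 24 h. Values are modal MICs of three independent determinations.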

Pseudomonas aeruginosa [16] = test: Antibacterial activity against Pseudomonas aeruginosa FK06 harboring pNF225 carrying nfxB by twofold serial dilution method; assay type: functional; procedure, shortened: as §3
Pseudomonas aeruginosa [17] = test: Antibacterial activity against Pseudomonas aeruginosa EryR harboring pNF225 carrying nfxB by twofold serial dilution method; assay type: functional; procedure, shortened: as §3
Pseudomonas aeruginosa [18] = test: Antibacterial activity against Pseudomonas aeruginosa 3308 harboring pNF225 carrying nfxB by twofold serial dilution method; assay type: functional; procedure, shortened: as §3
Pseudomonas aeruginosa [19] = test: Antibacterial activity against Pseudomonas aeruginosa 2126 harboring pNF225 carrying nfxB by twofold serial dilution method; assay type: functional; procedure, shortened: as §3
Pseudomonas aeruginosa [20] = test: Antibacterial activity against Pseudomonas aeruginosa 1956 harboring pNF225 carrying nfxB by twofold serial dilution method; assay type: functional; procedure, shortened: as §3

Compound | MIC (Pseudomonas aeruginosa [1]) | MIC (Pseudomonas aeruginosa [2]) | MIC (Pseudomonas aeruginosa [3]) | MIC (Pseudomonas aeruginosa [4]) | MIC (Pseudomonas aeruginosa [5]) | MIC (Pseudomonas aeruginosa [6]) | MIC (Pseudomonas aeruginosa [7]) | MIC (Pseudomonas aeruginosa [8]) | Activity (Pseudomonas aeruginosa [9]) | Activity (Pseudomonas aeruginosa [10]) | Activity (Pseudomonas aeruginosa [11]) | Activity (Pseudomonas aeruginosa [12]) | Activity (Pseudomonas aeruginosa [13]) | Activity [14] | MIC (Pseudomonas aeruginosa [15]) | MIC (Pseudomonas aeruginosa [16]) | MIC (Pseudomonas aeruginosa [17]) | MIC (Pseudomonas aeruginosa [18]) | MIC (Pseudomonas aeruginosa [19]) | MIC (Pseudomonas aeruginosa [20])
CO/N=C(\C(=O)N[C@@H]1C(=O)N2C(C(=O)[O-])=C(C[N+]3(C)CCCC3)CS[C@H]12)c1csc(N)n1 | 8 µg/mL (≈ 16.6 µM) | 4 µg/mL (≈ 8.32 µM) | 2 µg/mL (≈ 4.16 µM) | 8 µg/mL (≈ 16.6 µM) | 2 µg/mL (≈ 4.16 µM) | 8 µg/mL (≈ 16.6 µM) | 2 µg/mL (≈ 4.16 µM) | 8 µg/mL (≈ 16.6 µM) |  |  |  |  |  |  |  |  |  |  |  | 
O=C(Cc1cccs1)N[C@@H]1C(=O)N2C(C(=O)O)=C(/C=C/c3ccc([N+](=O)[O-])cc3[N+](=O)[O-])CS[C@H]12 |  |  |  |  |  |  |  |  | 4550 nmol/min/mg | 3110 nmol/min/mg | 2680 nmol/min/mg | 5140 nmol/min/mg | 2670 nmol/min/mg | 1820 nmol/min/mg |  |  |  |  |  | 
NCC[C@H](O)C(=O)N[C@@H]1C[C@H](N)[C@@H](O[C@H]2O[C@H](CN)[C@@H](O)[C@H](O)[C@H]2O)[C@H](O)[C@H]1O[C@H]1O[C@H](CO)[C@@H](O)[C@H](N)[C@H]1O [AMIKACIN] | 1 µg/mL (≈ 1.71 µM) | 0.5 µg/mL (≈ 0.854 µM) | 1 µg/mL (≈ 1.71 µM) | 1 µg/mL (≈ 1.71 µM) | 4 µg/mL (≈ 6.83 µM) | 2 µg/mL (≈ 3.42 µM) | 1 µg/mL (≈ 1.71 µM) | 1 µg/mL (≈ 1.71 µM) |  |  |  |  |  |  | 2 µg/mL (≈ 3.42 µM) | 1 µg/mL (≈ 1.71 µM) | 8 µg/mL (≈ 13.7 µM) | 1 µg/mL (≈ 1.71 µM) | 2 µg/mL (≈ 3.42 µM) | 2 µg/mL (≈ 3.42 µM)
C[C@H]1[C@H](NC(=O)/C(=N\OC(C)(C)C(=O)O)c2csc(N)n2)C(=O)N1S(=O)(=O)O [AZTREONAM] | 1 µg/mL (≈ 2.3 µM) | 1 µg/mL (≈ 2.3 µM) | 1 µg/mL (≈ 2.3 µM) | 1 µg/mL (≈ 2.3 µM) |  | 1 µg/mL (≈ 2.3 µM) | 4 µg/mL (≈ 9.19 µM) | 1 µg/mL (≈ 2.3 µM) |  |  |  |  |  |  |  | 4 µg/mL (≈ 9.19 µM) |  | 4 µg/mL (≈ 9.19 µM) |  | 
O=C(N[C@H](CO)[C@H](O)c1ccc([N+](=O)[O-])cc1)C(Cl)Cl [CHLORAMPHENICOL] | 128 µg/mL (≈ 396 µM) | 128 µg/mL (≈ 396 µM) | 128 µg/mL (≈ 396 µM) | 128 µg/mL (≈ 396 µM) | 64 µg/mL (≈ 198 µM) | 128 µg/mL (≈ 396 µM) | 64 µg/mL (≈ 198 µM) | 128 µg/mL (≈ 396 µM) |  |  |  |  |  |  | 64 µg/mL (≈ 198 µM) | 64 µg/mL (≈ 198 µM) | 32 µg/mL (≈ 99 µM) | 64 µg/mL (≈ 198 µM) | 32 µg/mL (≈ 99 µM) | 64 µg/mL (≈ 198 µM)
O=C(O)c1cn(C2CC2)c2cc(N3CCNCC3)c(F)cc2c1=O [CIPROFLOXACIN] |  |  | 1 µg/mL (≈ 3.02 µM) |  |  |  | 0.12 µg/mL (≈ 0.362 µM) |  |  |  |  |  |  |  |  |  |  | 0.12 µg/mL (≈ 0.362 µM) |  | 
C[C@@H](O)[C@H]1C(=O)N2C(C(=O)O)=C(SCCNC=N)C[C@H]12 [IMIPENEM ANHYDROUS] | 0.5 µg/mL (≈ 1.67 µM) | 0.12 µg/mL (≈ 0.401 µM) | 2 µg/mL (≈ 6.68 µM) | 0.5 µg/mL (≈ 1.67 µM) | 2 µg/mL (≈ 6.68 µM) | 0.5 µg/mL (≈ 1.67 µM) | 2 µg/mL (≈ 6.68 µM) | 0.5 µg/mL (≈ 1.67 µM) |  |  |  |  |  |  | 2 µg/mL (≈ 6.68 µM) | 2 µg/mL (≈ 6.68 µM) | 2 µg/mL (≈ 6.68 µM) | 2 µg/mL (≈ 6.68 µM) | 1 µg/mL (≈ 3.34 µM) | 4 µg/mL (≈ 13.4 µM)
CC1(C)S[C@@H]2[C@H](NC(=O)[C@H](C(=O)O)c3ccsc3)C(=O)N2[C@H]1C(=O)O [TICARCILLIN] | 4 µg/mL (≈ 10.4 µM) | 2 µg/mL (≈ 5.2 µM) | 8 µg/mL (≈ 20.8 µM) | 4 µg/mL (≈ 10.4 µM) | 16 µg/mL (≈ 41.6 µM) | 2 µg/mL (≈ 5.2 µM) | 16 µg/mL (≈ 41.6 µM) | 4 µg/mL (≈ 10.4 µM) |  |  |  |  |  |  |  |  |  |  |  | 
NC[C@H]1O[C@H](O[C@H]2[C@H](O)[C@@H](O[C@H]3O[C@H](CO)[C@@H](O)[C@H](N)[C@H]3O)[C@H](N)C[C@@H]2N)[C@H](N)C[C@@H]1O [TOBRAMYCIN] | 0.25 µg/mL (≈ 0.535 µM) | 0.12 µg/mL (≈ 0.257 µM) | 0.25 µg/mL (≈ 0.535 µM) | 0.25 µg/mL (≈ 0.535 µM) | 0.5 µg/mL (≈ 1.07 µM) | 0.25 µg/mL (≈ 0.535 µM) | 0.25 µg/mL (≈ 0.535 µM) | 0.25 µg/mL (≈ 0.535 µM) |  |  |  |  |  |  | 0.5 µg/mL (≈ 1.07 µM) | 0.25 µg/mL (≈ 0.535 µM) | 1 µg/mL (≈ 2.14 µM) | 0.25 µg/mL (≈ 0.535 µM) | 0.5 µg/mL (≈ 1.07 µM) | 0.5 µg/mL (≈ 1.07 µM)
GENTAMICIN |  | 0.25 µg/mL | 1 µg/mL |  | 2 µg/mL | 1 µg/mL | 0.25 µg/mL |  |  |  |  |  |  |  | 2 µg/mL |  | 2 µg/mL | 1 µg/mL | 2 µg/mL | 2 µg/mL
